Experimental data collected from several papers.
Each line is one published result; the experiments were not run side by side.
Target: Serine/threonine-protein kinase DCLK2 (DCLK2, Homo sapiens, UniProt Q8N568)
Sequence (Q8N568 1-766, as in one of the studies): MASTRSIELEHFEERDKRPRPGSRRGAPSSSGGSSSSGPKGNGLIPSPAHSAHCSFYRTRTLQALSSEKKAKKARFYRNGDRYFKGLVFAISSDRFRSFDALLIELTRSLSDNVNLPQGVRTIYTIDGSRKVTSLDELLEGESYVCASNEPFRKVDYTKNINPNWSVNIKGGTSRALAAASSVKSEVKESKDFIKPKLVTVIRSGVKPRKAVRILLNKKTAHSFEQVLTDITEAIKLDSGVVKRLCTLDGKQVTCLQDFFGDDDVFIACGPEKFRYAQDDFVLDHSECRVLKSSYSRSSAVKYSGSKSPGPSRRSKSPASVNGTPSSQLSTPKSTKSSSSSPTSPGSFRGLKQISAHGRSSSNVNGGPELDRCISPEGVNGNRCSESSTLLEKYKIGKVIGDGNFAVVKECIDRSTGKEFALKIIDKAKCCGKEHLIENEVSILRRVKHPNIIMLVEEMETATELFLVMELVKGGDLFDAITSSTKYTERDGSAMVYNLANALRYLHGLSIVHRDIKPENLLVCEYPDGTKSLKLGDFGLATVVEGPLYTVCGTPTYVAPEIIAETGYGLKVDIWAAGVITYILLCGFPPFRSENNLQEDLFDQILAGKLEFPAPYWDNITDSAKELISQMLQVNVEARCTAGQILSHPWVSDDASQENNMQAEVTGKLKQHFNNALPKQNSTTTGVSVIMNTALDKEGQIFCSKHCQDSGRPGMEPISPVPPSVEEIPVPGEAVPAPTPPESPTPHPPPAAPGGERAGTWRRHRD

C=CC(=O)N1CCC(C(=O)NCC(=O)N2CCN(c3nc(-c4cnc(N)nc4C(F)F)nc(N4CCOCC4)n3)CC2)CC1  remaining binding (binding; competition with immobilised ligand; 1 µM): 98%
NS(=O)(=O)c1cc(NC(=O)Cc2ccccc2)ccc1Oc1cccc(Cl)c1  remaining binding (cell-free assay; competition with immobilised ligand; 1 µM): 99%
COc1ccnn2ncc(-c3ccnc(N(C)C)n3)c12  remaining binding (binding; 1 µM): 100%
CO[C@@H](C)c1c(Nc2ccc([C@@H](N(C)C(=O)C3CCS(=O)(=O)CC3)C(F)(F)F)cc2)cnc2cc(Cl)nn12  remaining binding (cell-free assay; competition with immobilised ligand; 1 µM): 95%
CCN1CCN(Cc2ccc(C(=O)Nc3ccc(C)c(Oc4ccc5c(c4)CC(=O)N5)c3)cc2C(F)(F)F)CC1  remaining binding (binding; competition with immobilised ligand; 1 µM): 92%
O=C(c1ccc(Nc2nccc(-c3cc4ccccc4s3)n2)cc1)N1CCC(N2CCCC2)CC1  remaining binding (binding; competition with immobilised ligand; 1 µM): 97%
CCC(=O)N[C@H]1CC[C@@H](C(=O)N(C)c2ccc(-c3nc4ccccc4o3)cc2)C1  remaining binding (cell-free assay; competition with immobilised ligand; 1 µM): 98%
c1cncc(-c2cccc(Nc3nccc(NC4CCCCC4)n3)c2)c1  remaining binding (binding; competition with immobilised ligand; 10 µM): 100%
O=C(c1ccc(Nc2ncc(Cl)c(-c3ccc(Cl)s3)n2)cc1)N1CCC(N2CCCC2)CC1  remaining binding (binding; competition with immobilised ligand; 1 µM): 90%
O=C1NC(c2ccccn2)Sc2ccccc21 (stereo not shown)  remaining binding (cell-free assay; competition with immobilised ligand; 1 µM): 92%
COc1ncc2cc3ccccc3nc2c1C#N  remaining binding (cell-free assay; competition with immobilised ligand; 5 µM): 94%
CNC(=O)[C@@H]1CC[C@@H](n2c(-c3ccc4cnccc4c3)nc3ccc(C(=O)NCc4cccc(C(N)=O)c4)cc32)C1  remaining binding (binding; competition with immobilised ligand; 1 µM): 100%
F[C@@H]1CCN(c2nccc(-c3cnn4ncccc34)n2)C1  remaining binding (binding; 1 µM): 88%
CCOCCn1cc(C(=O)Nc2ccc(-n3nc(-c4cccnc4)cc3C(F)(F)F)cn2)ccc1=O  remaining binding (cell-free assay; competition with immobilised ligand; 1 µM): 89%
CN(c1nccc(-c2cnn3ncccc23)n1)C1CC1  remaining binding (binding; 1 µM): 100%
O=C(Nc1c[nH]nc1C(=O)NC1CCNCC1)c1cc(F)cc(F)c1  remaining binding (binding; competition with immobilised ligand; 1 µM): 100%
COc1cnc(Nc2cccc(S(N)(=O)=O)c2)nc1N1CCN(c2ccccc2)CC1  remaining binding (binding; competition with immobilised ligand; 1 µM): 92%
c1cnn2ncc(-c3ccnc(N4CCC45COC5)n3)c2c1  remaining binding (binding; 1 µM): 78%
Cc1cnc(Nc2ccc(C(=O)N3CCC(N4CCCC4)CC3)cc2)nc1-c1cc2ccccc2s1  remaining binding (binding; competition with immobilised ligand; 1 µM): 100%
